Source: ChEMBL document CHEMBL1152494, “Synthesis of some new 1,3,4-thiadiazol-2-ylmethyl-1,2,4-triazole derivatives and investigation of their antimicrobial activities” (2009)
Activity calls are given as the source filed them. The calls are words filed in the database; no cut-off is given here.

Legend:
Format in all cases: functional
Escherichia coli [1] = assay: Antimicrobial activity against Escherichia […] after 18 hrs by agar-well diffusion assay
Method in brief: (§1)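 Organisms suspended in Mueller Hinton broth, diluted to about 10⁶ cfu/mL, and flood-inoculated onto Mueller Hinton agar, then dried. Samples dissolved in DMSO were added to 5 mm wells cut in the agar. Plates were incubated 18 h at 35 °C, and inhibition zones were measured. Ampicillin was the standard drug, with a DMSO solvent control.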

[2] = tested on: Yersinia pseudotuberculosis; assay: Antimicrobial activity against Yersinia pseudotuberculosis ATCC 911 after 18 hrs by agar-well diffusion assay
Method in brief: (§2)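 Bacteria were suspended in Mueller Hinton broth at about 10⁶ cfu/mL and flood-inoculated onto Mueller Hinton agar, then dried. Samples in DMSO went into 5-mm cork-bored wells. Plates were incubated 18 h at 35 °C and the zone of inhibition was read. Ampicillin was the standard, with a DMSO solvent control.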

Staphylococcus aureus [3] = assay: Antimicrobial activity against Staphylococcus aureus ATCC […] after 18 hrs by agar-well diffusion assay; method in brief: as §1
Pseudomonas aeruginosa [4] = assay: Antimicrobial activity against Pseudomonas aeruginosa ATCC 27853 after 18 hrs by agar-well diffusion assay; method in brief: as §1
Candida tropicalis [5] = assay: Antimicrobial activity against Candida tropicalis ATCC 13803 after 18 hrs by agar-well diffusion assay
Method in brief: (§3)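 Yeast suspended in Mueller Hinton broth at about 10⁶ cfu/mL and flood-inoculated onto Sabouraud dextrose agar, then dried. Samples dissolved in DMSO were placed in 5 mm wells bored in the agar. After 18 h at 35 °C, the zone of inhibition was measured. Fluconazole was the standard drug, with a DMSO solvent control.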

Bacillus cereus [6] = assay: Antimicrobial activity against Bacillus cereus 702 Roma after 18 hrs by agar-well diffusion assay; method in brief: as §1
Enterococcus faecalis [7] = assay: Antimicrobial activity against Enterococcus faecalis ATCC 29212 after 18 hrs by agar-well diffusion assay; method in brief: as §1
Candida albicans [8] = assay: Antimicrobial activity against Candida albicans ATCC 60193 after 18 hrs by agar-well diffusion assay; method in brief: as §3
Candida tropicalis [9] = assay: Antimicrobial activity against Candida tropicalis ATCC 13803 at 5 ug after 18 hrs by agar-well diffusion assay
Method in brief: (§4)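 Yeasts were suspended in Mueller Hinton broth at about 10⁶ cfu/mL and flood-inoculated onto Sabouraud dextrose agar, then dried. Samples in DMSO went into 5-mm wells. Plates were incubated 18 h at 35 °C and inhibition zones were measured. Fluconazole was the standard, with a DMSO solvent control.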

Candida albicans [10] = assay: Antimicrobial activity against Candida albicans ATCC 60193 at 5 ug after 18 hrs by agar-well diffusion assay; method in brief: as §4
Bacillus cereus [11] = assay: Antimicrobial activity against Bacillus cereus 702 Roma at 10 ug after 18 hrs by agar-well diffusion assay; conditions: read-out: IZ; method in brief: as §1
[12] = tested on: Yersinia pseudotuberculosis; assay: Antimicrobial activity against Yersinia pseudotuberculosis ATCC 911 at 10 ug after 18 hrs by agar-well diffusion assay; conditions: ATCC 911, 18 h, read-out: IZ; method in brief: as §2
Pseudomonas aeruginosa [13] = assay: Antimicrobial activity against Pseudomonas aeruginosa ATCC 27853 at 10 ug after 18 hrs by agar-well diffusion assay; conditions: ATCC 27853, 18 h, read-out: IZ; method in brief: as §1
Enterococcus faecalis [14] = assay: Antimicrobial activity against Enterococcus faecalis ATCC 29212 at 10 ug after 18 hrs by agar-well diffusion assay; conditions: ATCC 29212, 18 h, read-out: IZ; method in brief: as §1
Staphylococcus aureus [15] = assay: Antimicrobial activity against Staphylococcus aureus ATCC […] at 10 ug after 18 hrs by agar-well diffusion assay; conditions: ATCC 25923, 18 h, read-out: IZ; method in brief: as §1
Escherichia coli [16] = assay: Antimicrobial activity against Escherichia […] at 10 ug after 18 hrs by agar-well diffusion assay; conditions: read-out: IZ; method in brief: as §2

Structure (SMILES)	inhibition zone (IZ) (Escherichia coli [1])	inhibition zone (IZ) [2]	inhibition zone (IZ) (Staphylococcus aureus [3]; ATCC 25923)	inhibition zone (IZ) (Pseudomonas aeruginosa [4])	inhibition zone (IZ) (Candida tropicalis [5])	inhibition zone (IZ) (Bacillus cereus [6])	inhibition zone (IZ) (Enterococcus faecalis [7])	inhibition zone (IZ) (Candida albicans [8])	inhibition zone (IZ) (Staphylococcus aureus [3]) [mm]	zone of inhibition at 5 µg/disc (Candida tropicalis [9]; ATCC 13803, 18 h, read-out: IZ) [mm]	zone of inhibition at 5 µg/disc (Candida albicans [10]; ATCC 60193, 18 h, read-out: IZ) [mm]	zone of inhibition at 10 µg/disc (Bacillus cereus [11]) [mm]	inhibition zone (IZ) (Candida tropicalis [9])	zone of inhibition at 10 µg/disc [12] [mm]	zone of inhibition at 10 µg/disc (Pseudomonas aeruginosa [13]) [mm]	inhibition zone (IZ) (Candida albicans [10])	zone of inhibition at 10 µg/disc (Enterococcus faecalis [14]) [mm]	zone of inhibition at 10 µg/disc (Staphylococcus aureus [15]) [mm]	zone of inhibition at 10 µg/disc (Escherichia coli [16]) [mm]
COc1ccc(-n2c(Cn3nc(-c4ccc(C)cc4)n(N)c3=O)nnc2SC)cc1	inactive	inactive	inactive	inactive	inactive	inactive	inactive	inactive	–	–	–	–	–	–	–	–	–	–	–
COc1ccc(Nc2nnc(Cn3nc(-c4ccc(C)cc4)n(N)c3=O)s2)cc1	30 mm	22 mm	–	>30 mm	inactive	23 mm	20 mm	inactive	28	–	–	–	–	–	–	–	–	–	–
CCSc1nnc(Cn2nc(-c3ccc(C)cc3)n(N)c2=O)n1-c1ccc(F)cc1	inactive	inactive	–	inactive	6 mm	9 mm	inactive	6 mm	8	–	–	–	–	–	–	–	–	–	–
Cc1ccc(-c2nn(Cc3nnc(S)n3-c3ccccc3)c(=O)n2N)cc1	25 mm	22 mm	–	30 mm	inactive	20 mm	20 mm	inactive	24	–	–	–	–	–	–	–	–	–	–
Cc1ccc(-c2nn(Cc3nn(CN4CCN(C)CC4)c(=S)n3-c3ccc(F)cc3)c(=O)n2/N=C/c2ccc(F)cc2)cc1	inactive	inactive	inactive	inactive	inactive	8 mm	inactive	inactive	–	–	–	–	–	–	–	–	–	–	–
OC(Cn1cncn1)(Cn1cncn1)c1ccc(F)cc1F [FLUCONAZOLE]	–	–	–	–	–	–	–	–	–	25	25	–	–	–	–	–	–	–	–
Cc1ccc(-c2nn(CC(=O)NNC(=S)Nc3ccccc3)c(=O)n2N)cc1	inactive	inactive	–	inactive	inactive	inactive	inactive	inactive	6	–	–	–	–	–	–	–	–	–	–
COc1ccc(-n2c(S)nnc2Cn2nc(-c3ccc(C)cc3)n(N)c2=O)cc1	28 mm	22 mm	–	30 mm	inactive	25 mm	25 mm	inactive	30	–	–	–	–	–	–	–	–	–	–
COc1ccc(/C=N/n2c(-c3ccc(C)cc3)nn(Cc3nnc(S)n3-c3ccc(F)cc3)c2=O)cc1	30 mm	30 mm	–	35 mm	inactive	22 mm	24 mm	inactive	26	–	–	–	–	–	–	–	–	–	–
Cc1ccc(-c2nn(Cc3nnc(N(C)c4ccccc4)s3)c(=O)n2N)cc1	inactive	inactive	inactive	inactive	6 mm	7 mm	inactive	inactive	–	–	–	–	–	–	–	–	–	–	–
Cc1ccc(-c2nn(Cc3nnc(S)n3-c3ccc(F)cc3)c(=O)n2/N=C/c2ccc(F)cc2)cc1	25 mm	22 mm	–	30 mm	inactive	20 mm	20 mm	inactive	24	–	–	–	–	–	–	–	–	–	–
Cc1ccc(-c2nn(Cc3nnc(S)n3-c3ccc(F)cc3)c(=O)n2N)cc1	30 mm	26 mm	–	35 mm	inactive	25 mm	30 mm	inactive	26	–	–	–	–	–	–	–	–	–	–
CSc1nnc(Cn2nc(-c3ccc(C)cc3)n(N)c2=O)n1-c1ccccc1	inactive	inactive	inactive	inactive	inactive	inactive	inactive	inactive	–	–	–	–	–	–	–	–	–	–	–
Cc1ccc(-c2nn(Cc3nn(CNCCN4CCOCC4)c(=S)n3-c3ccccc3)c(=O)n2N)cc1	inactive	inactive	inactive	inactive	inactive	inactive	inactive	inactive	–	–	–	–	–	–	–	–	–	–	–
Cc1ccc(-c2nn(Cc3nn(CN4CCN(C)CC4)c(=S)n3-c3ccccc3)c(=O)n2N)cc1	inactive	inactive	inactive	inactive	inactive	inactive	inactive	inactive	–	–	–	–	–	–	–	–	–	–	–
Cc1ccc(-c2nn(CC(=O)NNC(=S)Nc3ccc(F)cc3)c(=O)n2N)cc1	34 mm	28 mm	–	35 mm	inactive	22 mm	30 mm	inactive	30	–	–	–	–	–	–	–	–	–	–
CC1(C)S[C@@H]2[C@H](NC(=O)[C@H](N)c3ccccc3)C(=O)N2[C@H]1C(=O)O [AMPICILLIN]	–	–	–	–	–	–	–	–	–	–	–	15	inactive	18	18	inactive	10	35	10
Cc1ccc(-c2nn(Cc3nnc(Nc4ccc(F)cc4)s3)c(=O)n2N)cc1	inactive	inactive	inactive	inactive	inactive	inactive	inactive	inactive	–	–	–	–	–	–	–	–	–	–	–
COc1ccc(NC(=S)NNC(=O)Cn2nc(-c3ccc(C)cc3)n(N)c2=O)cc1	24 mm	25 mm	–	35 mm	inactive	22 mm	28 mm	inactive	28	–	–	–	–	–	–	–	–	–	–
Cc1ccc(-c2nn(Cc3nnc(Nc4ccccc4)s3)c(=O)n2N)cc1	inactive	inactive	inactive	inactive	inactive	inactive	inactive	inactive	–	–	–	–	–	–	–	–	–	–	–
Cc1ccc(-c2nn(Cc3nnc(S)n3-c3ccccc3)c(=O)n2/N=C/c2ccc(F)cc2)cc1	25 mm	25 mm	–	30 mm	inactive	20 mm	20 mm	inactive	28	–	–	–	–	–	–	–	–	–	–
